hERG rescue = hERG rescue from dofetilide block, primary screen, cell-based, CHO-hERG, FluxOR thallium flux, dofetilide IC70; dofetilide IC70 present; activation (rescue from dofetilide block), less the hit threshold, % at 10 µM; hit rate 0.51% among 310,000; AID 1511, 2009;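 active = activation above the mean of controls blocked by dofetilide plus 5 SD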;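 also: thallium influx through hERG after potassium depolarization seen as dye fluorescence rise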
KCNQ1 inh = inhibitors of human KCNQ1 channel, primary screen, cell-based, thallium flux, high-throughput; Potassium voltage-gated channel subfamily KQT member 1 (Homo sapiens), P51787; CHO-K1 KCNQ1, FluxOR thallium flux fluorescence; active compounds read high; B-score at 10 µM; hit rate 1.3% among 310,000; AID 2642, 2010;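 active = compounds whose thallium flux B-score, printed positive for inhibition, exceeds three library SD while starting fluorescence stays within three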;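 also: channel opened by potassium depolarization with thallium stimulus after 20 min compound exposure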
KCNK9 block = KCNK9 potassium channel inhibitors, primary screen, HEK293 cells, thallium flux; FluxOR thallium flux fluorescence; active compounds read low; Potassium channel subfamily K member 9 (Homo sapiens), Q9NPC2; B-score at 10 µM; hit rate 1.2% among 310,000;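 active = ratio B-score over 3 SD below the library mean, with starting fluorescence within 5 SD of its mean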;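 also: negative B-score means less thallium flux so channel inhibition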
Target sequence (Q9NPC2 whole entry, looked up): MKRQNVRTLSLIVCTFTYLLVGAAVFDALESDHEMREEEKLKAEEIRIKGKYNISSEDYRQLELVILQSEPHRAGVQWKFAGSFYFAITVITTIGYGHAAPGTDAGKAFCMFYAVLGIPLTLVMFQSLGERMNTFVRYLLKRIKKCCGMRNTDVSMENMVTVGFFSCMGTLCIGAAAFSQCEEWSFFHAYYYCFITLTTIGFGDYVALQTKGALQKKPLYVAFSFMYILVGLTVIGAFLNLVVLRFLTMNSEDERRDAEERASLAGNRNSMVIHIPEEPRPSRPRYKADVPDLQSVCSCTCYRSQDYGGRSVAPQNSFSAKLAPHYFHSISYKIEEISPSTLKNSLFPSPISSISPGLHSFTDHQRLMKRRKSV
KCNK3 block = human KCNK3 channel inhibitors, primary screen, CHO cells, FluxOR thallium flux, B-score; Potassium channel subfamily K member 3 (Homo sapiens), O14649; FluxOR fluorescence; active compounds read low; B-score at 10 µM; hit rate 0.84% among 340,000; AID 602410, 2012;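 active = B-score under library mean minus 4 SD, starting fluorescence ratio at most library mean plus 5 SD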;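 also: more negative B-score means stronger inhibition of thallium flux through KCNK3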
Kir21 inh = inhibitors of mouse Kir2.1 inward-rectifier potassium channel. AID 1672, 2009. B-score at 10 µM. HEK293-Kir2.1, FluxOR thallium flux fluorescence; active compounds read low. Inward rectifier potassium channel 2 (Mus musculus), P35561. hit rate 0.85% among 310,000;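 active = fluorescence ratio B-score at or below minus 3 SD of library scores, with starting-brightness B-score within 2 SD, cut at about -4.2 in these data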;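 also: channel flux triggered by added potassium and thallium sulfate stimulus; B-score of peak minus minimum fluorescence over baseline after thallium stimulus; more negative B-score means stronger Kir2.1 block with less thallium influx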
KCNQ1 act = potentiators or activators of KCNQ1 channel, primary screen, cell-based, thallium flux, high-throughput; Potassium voltage-gated channel subfamily KQT member 1 (Homo sapiens), P51787; CHO-K1 KCNQ1, thallium flux FluxOR fluorescence; active compounds read high; B-score at 10 µM; hit rate 0.35% among 310,000; AID 2648, 2010;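 active = fluorescence ratio B-score, a plate-corrected score, at least three library SD, with initial intensity B-score within 5 SD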
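Assay system: CHO-K1 cells stably expressing KCNQ1; Medium: assay buffer with matched DMSO; Also added: K+/Tl+ depolarizing stimulus; Dosing: single dose; Timing: dye 90 min, compound 20 min, room temperature; Measured by: kinetic FluxOR thallium fluorescence, 10-s 1-Hz baseline, 110-s post-stimulus read; Read-out: peak-minus-minimum fluorescence over initial fluorescence, negative-control normalized, B-scored.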
* hit, by the source's call; i = inactive; . = not tested or not shown. Hits are enriched below; roughly 3.7% of the tested compounds scored in any of these assays.

SMILES	hERG rescue	KCNQ1 inh	KCNK9 block	KCNK3 block	Kir21 inh	KCNQ1 act
CSCCOC(=O)C1=C(C)NC(=O)CC1c1ccccc1Cl (centres undefined)	-6	i	i	i	-5.5*	i
CCOc1ccc2c(C)cc(=O)oc2c1OCC	-4	i	i	i	1.1	i
CCN(CC)c1nc2ccccc2c(N)c1-c1ccccc1	-11	i	i	i	-5.1*	i
Cc1ccc(Cl)cc1-n1c(SCC(=O)NCCC2=CCCCC2)nc2n[nH]c(C)c2c1=N	-12	i	-7.2*	i	0.15	i
CC(NCCC(c1ccccc1)c1ccccc1)c1ccccc1 (centres undefined)	-16	i	i	i	-6.4*	i
C=CCNC(=S)NNC(=O)c1ccc(=O)n(Cc2ccccc2)c1	-4	i	i	i	-0.8	i
CCCN1C2CCCC1CC(NC(=O)c1ccccc1OC)C2 (centres undefined)	-5	8*	i	i	-0.49	i
O=C(c1ccccc1)C(Nc1cccc([N+](=O)[O-])c1)c1ccccc1 (centres undefined)	.	.	.	i	.	.
CCn1c(O)c(N=NC2=NC(=O)CS2)c2ccccc21	9.1*	i	i	i	0.04	i
CC1(C)Oc2ccc3ccc(=O)oc3c2/C(=C/O)C1=O	-6	i	i	i	-0.27	i
Oc1c(Br)cc(Br)cc1/C=N/n1c(-c2ccccc2)n[nH]c1=S	-18	i	i	i	0.41	12*
COC(=O)c1cc2n(n1)CCN(Cc1ccc(F)cc1)C2=O	-6	i	i	i	0.84	i
CC(C)C(c1nnnn1Cc1ccco1)N1CCN(c2cccc(Cl)c2)CC1 (centres undefined)	-4	i	-8*	i	0.02	i
COc1ccc(OC)c(S(=O)(=O)N2CCC(c3nc4ccccc4[nH]3)CC2)c1	-13	i	i	i	1.3	i
CN(c1ccccc1)c1ccc(/C=C/[N+](=O)[O-])cc1	-5	i	i	i	-11*	i
CCN(C[C@H]1N[C@@](Cc2ccccc2)(C(=O)OC)[C@H]2C(=O)N(C)C(=O)[C@@H]12)C(=O)c1ccc(C)cc1	.	.	.	i	.	.
COc1cccc(-c2nc(CS(=O)(=O)CC(=O)N3CCc4ccccc43)c(C)o2)c1	-9	i	i	i	-0.06	i
COCCn1c(=S)[nH]c2sc3c(c2c1=O)CCCC3	17*	i	i	i	2.1	30*
Cc1cccc(OCc2n(CC(=O)OC3CC(C)CCC3C(C)C)c3ccccc3[n+]2C)c1 (centres undefined)	-31	9*	i	-13*	-13*	i
O=C(NC(=S)Nc1nc2ccccc2s1)c1ccco1	9.2*	i	i	i	0.11	34*
COC(=O)[C@H](C)NC(=O)Nc1cc(Cl)ccc1C	1	i	i	i	0.73	13*
C/C(=N\Nc1nc(C)c(C)s1)c1ccc([N+](=O)[O-])cc1	30*	i	i	i	2.2	19*
COC(=O)c1c(NS(=O)(=O)Cc2ccccc2)sc2c1CCCC2	18*	i	i	i	-0.48	13*
O=C(Cn1cnc2c(nnn2Cc2ccc(F)cc2)c1=O)Nc1ccc2c(c1)OCCO2	-8	i	i	i	-0.24	i
CCOc1ccc(NC2=C(Cl)C(=O)N(C3CCCCC3)C2=O)cc1	-4	i	i	i	0.45	i
SMILES	hERG rescue	KCNQ1 inh	KCNK9 block	KCNK3 block	Kir21 inh	KCNQ1 act
COc1ccccc1/C=C(/C(=O)OCC(=O)Nc1ccccc1C)c1ccccc1	-8	8*	-7*	i	-1.6	i
CCCN1C(=O)/C(=C/c2ccc(C)s2)NC1=S	32*	i	i	i	0.44	32*
CC(=O)NC(Cc1ccc(F)cc1)C(=O)NC1CCN(c2ncccc2[N+](=O)[O-])CC1 (centres undefined)	-11	i	i	i	-0.77	i
COCCN(C(=O)CSc1n[nH]c(-c2ccccc2)n1)c1c(N)n(CC(C)C)c(=O)[nH]c1=O	-9	i	i	i	1.2	i
COc1cc(/C=C/C(=O)OCC(=O)N2CCC(C)CC2)ccc1O	-8	i	i	i	0.19	i
CCc1ccc2nc(N=C(N)N)nc(C)c2c1	-10	i	i	i	-6.1*	i
CCCCN1C[C@H](COC(=O)CCC)Oc2cccc(F)c2S1(=O)=O	.	.	.	i	.	.
Cc1nn(C)c(C)c1C(C)NC(=O)c1cc(COc2ccc(F)c(F)c2)on1 (centres undefined)	-7	i	i	i	-0.38	i
O=C(NCC1CC1)c1cc(-c2ccccc2)nn1CC1CC(c2cccc([N+](=O)[O-])c2)=NO1 (centres undefined)	-8	i	-8.3*	i	2.8	i
O=C(O)c1nn(-c2ccccc2)c(-c2ccccc2)c1C(=O)c1ccccc1	-12	i	i	i	-0.16	i
COc1ccc(Cc2nnc(NC(=O)c3ccccc3Cl)s2)cc1OC	-10	i	i	i	-1	i
COc1ccc(N=c2oc3cc(O)ccc3cc2C(=O)Nc2ccccn2)cc1OC	-18	9*	-6.8*	i	0.71	i
CCOc1ccc(-c2nnc(SCC(=O)N3CCNC3=O)o2)cc1	.	.	.	i	.	.
O=C(Nc1ccccn1)Nc1ccccc1Cl	-8	i	i	i	-0.21	i
Cc1c(CN2CCCC(CO)(Cc3cccc(Cl)c3)C2)cnn1C (centres undefined)	-21	i	i	i	-0.73	i
CCOC(=O)c1ccc(Nc2ncnc3ccc(C)cc23)cc1	-9	i	i	i	-0.98	i
CCOc1ccccc1NC(=O)C(=O)CC(=O)c1ccc(OC)cc1	15*	i	i	i	0.01	14*
COc1cc2c(cc1OC)C(c1ccc([N+](=O)[O-])cc1)N(C(C)=O)CC2 (centres undefined)	9.4*	i	i	i	0.29	i
CCC(C)NCCOCCOc1ccc(Cl)c2ccccc12 (centres undefined)	-15	i	i	i	-9.7*	i
Cc1nc(SCc2ccccc2C#N)n[nH]1	-6	i	i	i	0.41	i
Cc1cc(-c2nnc3n2CCCCC3)c(C)n1-c1ccccc1	-1	i	i	i	-1.4	i
O=C1CC(C(=O)O)C(c2ccccc2)c2ccccc21 (centres undefined)	.	.	.	i	.	.

Assay outcomes deposited in PubChem BioAssay by Johns Hopkins Ion Channel Center.
